{"source": "ChEMBL document CHEMBL1131235", "about": "“(R)-(+)-2-[[[3-(Morpholinomethyl)-2H-chromen-8-yl]oxy]methyl] morpholine methanesulfonate: a new selective rat 5-hydroxytryptamine1B receptor antagonist” (J Med Chem, 1998)", "key": {"Rattus norvegicus [1]": {"organism": "Rattus norvegicus", "experiment": "Effect on 5-HIAA/5-HT turnover in Hippocampus of rat brain, expressed as percent of control", "assay_type": "functional", "procedure,_shortened": "(§1)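 Rats received compound 20 mg/kg sc or saline 30 min before NSD 1015 (3-hydroxybenzylhydrazine dihydrochloride), 100 mg/kg sc. They were killed 30 min later. Hypothalamus, hippocampus, frontal cortex and striatum were dissected, frozen on dry ice and stored at -70 °C. 5-HTP, 5-HT and 5-HIAA were measured by HPLC and expressed as % of saline control.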"}, "Rattus norvegicus [2]": {"tested_on": "Rattus norvegicus", "experiment": "Effect on the wet dog shake response(WDS) in rats after 10 determinations at a dose of 3 mg/kg, sc pretreated with saline", "assay_type": "functional", "conditions": "route subcutaneous", "procedure,_shortened": "(§2)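 Rats were pretreated with pCPA 200 mg/kg ip or saline at 72 and 48 h before compound, 3 mg/kg sc. Wet dog shakes (whole-body and head shakes) were counted from 5 to 65 min after injection. Groups of 8-10 rats were compared with saline-treated rats (n = 30), Dunnett's t-test after ANOVA.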"}, "Rattus norvegicus [3]": {"organism": "Rattus norvegicus", "experiment": "Effect on 5-HIAA/5-HT turnover in Striatum of rat brain, expressed as percent of control", "assay_type": "functional", "procedure,_shortened": "as §1"}, "Rattus norvegicus [4]": {"organism": "Rattus norvegicus", "experiment": "Effect on 5-HIAA/5-HT turnover in Hyphalamus of rat brain, expressed as percent of control", "assay_type": "functional", "procedure,_shortened": "as §1"}, "[5]": {"experiment": "Antagonism of the induced potentiation of K+ stimulated [3H]5-HT release from brain slices with 5-HT (100 nM) at a concentration of 1000 nM.", "assay_type": "functional, Rattus norvegicus", "procedure,_shortened": "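Rat occipital cortex slices (0.3 × 0.3 mm) were preloaded with [3H]-5-HT and superfused at 0.4 mL/min with oxygenated Krebs-Henseleit buffer, pH 7.4, containing 2.5 μM citalopram. After a 50 min wash, 4-min fractions were collected. 25 mM KCl was applied for 4 min at 62 min and again at 98 min. Test compound and 5-HT were given together in the same solution for 72 min. Fraction and slice radioactivity were counted by liquid scintillation. S2/S1 was expressed as % of control; Dunnett's t-test after ANOVA.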"}, "[6]": {"molecular_target": "5-hydroxytryptamine receptor 7 (Rattus norvegicus, UniProt P32305)", "sequence (P32305 whole entry)": "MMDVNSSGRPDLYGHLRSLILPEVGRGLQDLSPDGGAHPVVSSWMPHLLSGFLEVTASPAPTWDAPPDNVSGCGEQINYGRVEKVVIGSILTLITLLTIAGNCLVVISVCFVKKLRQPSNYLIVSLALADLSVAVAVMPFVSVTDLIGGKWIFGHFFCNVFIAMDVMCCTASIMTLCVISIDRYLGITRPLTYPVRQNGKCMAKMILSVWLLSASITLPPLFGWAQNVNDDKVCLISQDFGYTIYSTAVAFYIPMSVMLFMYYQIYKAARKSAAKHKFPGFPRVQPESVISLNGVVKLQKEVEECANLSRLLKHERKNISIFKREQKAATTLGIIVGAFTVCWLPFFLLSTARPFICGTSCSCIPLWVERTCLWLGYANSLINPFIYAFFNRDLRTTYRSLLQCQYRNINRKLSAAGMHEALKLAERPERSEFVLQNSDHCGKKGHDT", "experiment": "Binding affinity against 5-hydroxytryptamine 7 receptor using from CHO cell membranes [3H]5-HT as the radioligand.", "procedure,_shortened": "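Binding by the Johansson et al. method. 5-HT2A used [3H]ketanserin and 5-HT2C used [3H]mesulergine, both on rat cortex. 5-HT6 and 5-HT7 used [3H]-5-HT on CHO cell membranes expressing the rat receptors.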"}, "[7]": {"experiment": "Antagonism of the induced potentiation of K+ stimulated [3H]-5-HT release from brain slices with 5-HT (100 nM) at a concentration of 1000 nM, expressed as percent of control", "assay_type": "functional, Rattus norvegicus", "set-up": "scale not given: the % may be the effect or the level left", "procedure,_shortened": "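Superfused rat occipital cortex slices (0.3 × 0.3 mm) preloaded with [3H]-5-HT; Krebs-Henseleit pH 7.4 with 2.5 μM citalopram, 0.4 mL/min. Two 4-min 25 mM KCl pulses (62 and 98 min). Compound and 5-HT were given in the same solution. Fractions and slices were counted by scintillation. S2/S1 is expressed as % of control.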"}, "[8]": {"experiment": "Potentiation of K+ stimulated release of [3H]5-HT from brain slices at a concentration of 1000 nM. (activity expressed as ratio of S2 (second stimulation)/S1(first stimulation))", "assay_type": "functional, Rattus norvegicus", "procedure,_shortened": "(§3)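 Rat occipital cortex slices (0.3 × 0.3 mm) preloaded with [3H]-5-HT, superfused at 0.4 mL/min with oxygenated Krebs-Henseleit pH 7.4 containing 2.5 μM citalopram. Two 4-min 25 mM KCl pulses at 62 and 98 min, compound present for 72 min spanning S2. Fractional release counted by liquid scintillation. S2/S1 ratio reported, also as % of control; n=3–8.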"}, "Rattus norvegicus [9]": {"tested_on": "Rattus norvegicus", "experiment": "Effect on the wet dog shake response(WDS) in rats after 9 determinations at a dose of 3mg/kg, sc pretreated with 200 mg/kg ip of pCPA.", "assay_type": "functional", "conditions": "route subcutaneous", "procedure,_shortened": "as §2"}, "Rattus norvegicus [10]": {"organism": "Rattus norvegicus", "experiment": "Effect on 5-HTP turnover in Striatum of rat brain, expressed as percent of control", "assay_type": "functional", "procedure,_shortened": "as §1"}, "[11]": {"experiment": "Potentiation of K+ stimulated release of [3H]5-HT from brain slices at a concentration of 100 nM. (activity expressed as ratio of S2 (second stimulation)/S1(first stimulation))", "assay_type": "functional, Rattus norvegicus", "procedure,_shortened": "as §3"}, "[12]": {"experiment": "Potentiation of K+ stimulated release of [3H]5-HT from brain slices at a concentration of 0 nM. (activity expressed as ratio of S2 (second stimulation)/S1(first stimulation))", "assay_type": "functional, Rattus norvegicus"}, "Rattus norvegicus [13]": {"organism": "Rattus norvegicus", "experiment": "Effect on 5-HTP turnover in hypothalamus of rat brain, expressed as percent of control", "assay_type": "functional", "procedure,_shortened": "as §1"}, "Rattus norvegicus [14]": {"organism": "Rattus norvegicus", "experiment": "Percent control of the stimulation ratio S2 (second stimulation)/S1(first stimulation) at a concentration of 1000 nM. (p<0.05)", "assay_type": "functional"}, "Rattus norvegicus [15]": {"organism": "Rattus norvegicus", "experiment": "Effect on 5-HTP turnover in Hippocampus of rat brain, expressed as percent of control", "assay_type": "functional", "procedure,_shortened": "as §1"}, "[16]": {"experiment": "Effect on 5-HTP turnover in Frontal cortex of rat brain, expressed as percent of control", "assay_type": "functional", "procedure,_shortened": "as §1"}, "[17]": {"experiment": "Effect on 5-HIAA/5-HT turnover in Frontal cortex of rat brain, expressed as percent of control", "assay_type": "functional", "procedure,_shortened": "as §1"}, "[18]": {"molecular_target": "Muscarinic acetylcholine receptor M3 (Rattus norvegicus, UniProt P08483)", "sequence (P08483 whole entry)": "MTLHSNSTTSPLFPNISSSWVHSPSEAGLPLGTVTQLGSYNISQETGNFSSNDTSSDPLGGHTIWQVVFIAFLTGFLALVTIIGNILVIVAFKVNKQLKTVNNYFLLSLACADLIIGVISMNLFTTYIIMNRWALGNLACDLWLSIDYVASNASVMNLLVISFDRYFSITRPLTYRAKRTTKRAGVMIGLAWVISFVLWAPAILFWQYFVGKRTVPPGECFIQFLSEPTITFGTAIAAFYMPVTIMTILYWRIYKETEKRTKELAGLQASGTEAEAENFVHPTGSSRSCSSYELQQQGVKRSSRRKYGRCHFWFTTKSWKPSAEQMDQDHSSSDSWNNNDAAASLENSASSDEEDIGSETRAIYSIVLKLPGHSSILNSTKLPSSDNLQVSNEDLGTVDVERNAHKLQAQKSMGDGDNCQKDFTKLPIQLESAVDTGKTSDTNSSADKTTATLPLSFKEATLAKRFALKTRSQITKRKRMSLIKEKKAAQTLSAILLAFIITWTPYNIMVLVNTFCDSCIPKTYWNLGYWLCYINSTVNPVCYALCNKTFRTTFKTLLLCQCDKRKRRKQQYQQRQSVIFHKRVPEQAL", "experiment": "Binding affinity against Muscarinic acetylcholine receptor using [3H]QNB as the radioligand."}}, "note": "“And” between values parts separate entries of the source, which are not always exact repeats. Equal entries are not always repeated.", "data": [{"smiles": "C1=C(CN2CCOCC2)COc2c1cccc2OC[C@H]1CNCCO1.CS(=O)(=O)O", "values": [{"measurement": "Activity", "setting": "Rattus norvegicus [1]", "result": 142, "unit": "%"}, {"measurement": "No. of WDS/60 min", "setting": "Rattus norvegicus [2]", "result": 17}, {"measurement": "Activity", "setting": "Rattus norvegicus [3]", "result": 145, "unit": "%"}, {"measurement": "Activity", "setting": "Rattus norvegicus [4]", "result": 166, "unit": "%"}, {"measurement": "Ratio of stimulation", "setting": "[5]", "result": "1.28 and 1.39"}, {"measurement": "Ki", "setting": "[6]", "result": "> 3", "unit": "µM"}, {"measurement": "Activity", "setting": "[7]", "result": "149% and 161%"}, {"measurement": "Potentiation", "setting": "[8]", "result": 1.44}, {"measurement": "No. of WDS/60 min", "setting": "Rattus norvegicus [9]", "result": 9.2}, {"measurement": "Activity", "setting": "Rattus norvegicus [10]", "result": 142, "unit": "%"}, {"measurement": "Potentiation", "setting": "[11]", "result": 1.23}, {"measurement": "Potentiation", "setting": "[12]", "result": 0.99}, {"measurement": "Activity", "setting": "Rattus norvegicus [13]", "result": 140, "unit": "%"}, {"measurement": "Control", "setting": "Rattus norvegicus [14]", "result": 153, "unit": "%"}, {"measurement": "Activity", "setting": "Rattus norvegicus [15]", "result": 148, "unit": "%"}, {"measurement": "Activity", "setting": "[16]", "result": 142, "unit": "%"}, {"measurement": "Activity", "setting": "[17]", "result": 161, "unit": "%"}, {"measurement": "Ki", "setting": "[18]", "result": "> 1", "unit": "µM"}]}]}
